What was measured:
[1] = folding enthalpy; higher = less favourable; fluorescence melt of hairpins on a sequencing array, two-state fit; settings: sodium 0.088 M
How it was run: (§1)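 Cy3 fluorescence of library hairpins on a sequenced MiSeq flow cell, with annealed Cy3 and quencher oligos, was imaged in 50 mM Na-HEPES pH 8.0, 25 mM NaCl in 2.5 °C steps up to 60 °C. Signals were normalised to pre-quench Cy3 and to control variants. Melting temperature and folding enthalpy came from bootstrapped two-state fits, inverse-variance combined over four replicates. Fitted temperatures were raised by 9.35 °C to match UV melts.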

[2] = melting temperature; fluorescence melt of hairpins on a sequencing array, two-state fit, raised by 9.35 °C to match UV melts; settings: sodium 0.088 M
How it was run: as §1

Sequence	folding enthalpy [1] [kcal/mol]	Tm [2] [°C]
GCTATCGCGAAAGCGAGC (((..(((....))))))	-10.3	39.2
GCGTGAGGAAACTCGCGC (((.(((....))).)))	-43	64.8
GATCGTGAGACGATC ((((((...))))))	-33.8	54
GATCCACCTTTGGATC ((((((....))))))	-34.9	50.1
GATCTGCCACCAGATC ((((((....))))))	-35.1	48.7
GTAGACGAAAGTCTGTAC ((((((....)))..)))	-11.6	36.8
GACTAGCGAAAGCTGTC (((.(((....))))))	-19.6	50.3
GATCAACCGAAAGGTATC (((..(((....))))))	-12.1	25.6
GAGCTCGGAAACAAGCTC (((((.(....).)))))	-30	43
GTCCACCGAAAGGTTGAC (((.(((....))).)))	-29.6	49.3
GCTTCGCGAAAGCGACGC ((.((((....)))).))	-22.5	60.9
GATCACCCCTGTGATC ((((((....))))))	-47.6	55.6
GATTGCGAAAGCATCATC ((((((....)))..)))	-10.9	29.6
GGCTGGCGAAAGCCCGCC (((.(((....))).)))	-22.6	63
GATCTACCCTAGATC ((((((...))))))	-24.7	40.7
GCCGGGCGAAAGCGTGGC (((..((....))..)))	-36.4	65.9
GTTCTCGAAAGAGGAAC ((((((....))).)))	-20.8	38.3
GGTCCTGGAAACGGGACC (((((.(....).)))))	-57.4	57.3
GCACAGGGAAACCTACGC ((..(((....)))..))	-15.8	34.9

Sequence	folding enthalpy [1] [kcal/mol]	Tm [2] [°C]
GCGACATGTCGC ((((....))))	-37	63.8
GCTTAGGGAAACCTGAGC (((.(((....))).)))	-32.8	46.7
AATGCGAAAGCATT (((((....)))))	-15.3	64.9
GAATACGGAAACGTGTTC (((.(((....))).)))	-33.2	47.1
GATCTGGGAAACCGGATC ((((.((....)).))))	-44.8	49.8
GATCCAAATTTGGATC ((((((....))))))	-36.1	52.9
GGGTGTTCGAAAGAACCC (((..(((....))))))	-16.7	52
GGGAGTCGAAAGACCCCC (((.(((....))).)))	-37.3	59.3
GTCCACACGAAAGTGGAC (((..(((....))))))	-29.9	56.3
GAGCCAGGAAACTGGCCC (.(((((....))))).)	-11.3	45.8
GTATCACGAAAGTGCTAC (((.(((....))).)))	-22.7	41.1
GTGCAAGCGAAAGCTCAC (((..(((....))))))	-13.4	42.9
GTCGACCCGAAAGGGGAC (((..(((....))))))	-13.4	40
GCGATCTCTCGC ((((....))))	-31.1	47.9
GAACAACGAAAGTTTTC (((.(((....))))))	-11.8	28.2
GGGCACACGAAAGTGCCC (((..(((....))))))	-30.4	67.3
ACCGAGAAATCGGT (((((....)))))	-18.3	49.5
CTTTGGAAACAAAG (((((....)))))	-22.4	37.1
GGATATCGAAAGATTCC (((.(((....))))))	-25.9	39.5

Reference: the array DNA melting data of Ke et al. (doi:10.1101/2024.01.08.574731)
